Experiments:
Nitric oxide synthase 3 = target: T1, Nitric oxide synthase 3 (Homo sapiens, UniProt P29474); test: Inhibitory activity evaluated from soluble cell extract of human endothelia constitutive enzyme (Endothelial nitric oxide synthase) and partially purified by DEAE-sepharose chromatography
T1 sequence (P29474 whole entry): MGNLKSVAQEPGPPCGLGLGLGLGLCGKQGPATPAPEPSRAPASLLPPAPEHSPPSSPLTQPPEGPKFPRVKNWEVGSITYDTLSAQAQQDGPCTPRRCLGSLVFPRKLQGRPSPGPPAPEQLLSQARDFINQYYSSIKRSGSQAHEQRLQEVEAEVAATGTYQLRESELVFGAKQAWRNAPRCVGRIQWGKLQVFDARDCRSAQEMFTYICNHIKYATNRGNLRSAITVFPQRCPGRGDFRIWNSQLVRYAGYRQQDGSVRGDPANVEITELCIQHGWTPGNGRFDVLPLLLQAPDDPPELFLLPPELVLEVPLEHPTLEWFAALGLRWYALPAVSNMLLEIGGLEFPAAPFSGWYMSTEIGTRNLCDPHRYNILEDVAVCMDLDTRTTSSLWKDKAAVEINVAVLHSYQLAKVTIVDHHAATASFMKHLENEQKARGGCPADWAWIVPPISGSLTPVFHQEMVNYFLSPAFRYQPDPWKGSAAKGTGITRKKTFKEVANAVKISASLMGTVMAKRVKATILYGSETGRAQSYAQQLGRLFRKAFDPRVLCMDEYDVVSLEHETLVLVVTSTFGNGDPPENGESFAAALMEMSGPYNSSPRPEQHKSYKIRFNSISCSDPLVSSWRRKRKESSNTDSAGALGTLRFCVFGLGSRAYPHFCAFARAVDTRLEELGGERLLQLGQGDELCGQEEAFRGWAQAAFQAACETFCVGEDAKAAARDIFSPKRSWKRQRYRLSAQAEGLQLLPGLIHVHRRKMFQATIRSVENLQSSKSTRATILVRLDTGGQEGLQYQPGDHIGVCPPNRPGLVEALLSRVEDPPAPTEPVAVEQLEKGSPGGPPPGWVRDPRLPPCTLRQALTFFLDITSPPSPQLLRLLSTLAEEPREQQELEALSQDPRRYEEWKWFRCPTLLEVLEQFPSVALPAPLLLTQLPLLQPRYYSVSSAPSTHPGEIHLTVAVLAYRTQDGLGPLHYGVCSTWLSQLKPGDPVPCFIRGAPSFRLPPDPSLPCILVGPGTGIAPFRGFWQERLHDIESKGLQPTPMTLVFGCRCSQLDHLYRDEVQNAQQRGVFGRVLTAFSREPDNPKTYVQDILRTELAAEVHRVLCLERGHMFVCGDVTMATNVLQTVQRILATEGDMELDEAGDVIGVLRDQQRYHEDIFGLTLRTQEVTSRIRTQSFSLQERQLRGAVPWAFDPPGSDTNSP
Outline: (§1)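 Recombinant human iNOS, eNOS or nNOS expressed in Sf9 cells (baculovirus). L-[3H]arginine to [3H]citrulline conversion in Tris pH 7.6 with BSA, DTT, CaCl2, FAD, tetrahydrobiopterin, NADPH and 30 μM final L-arginine. Calmodulin at 40 nM final for eNOS and nNOS only. 15 min at 37 °C, stopped with EGTA/HEPES pH 5.5, Dowex separation, scintillation counting. At least duplicate.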

Nitric oxide synthase 1 [1] = target: T2, Nitric oxide synthase 1 (Homo sapiens, UniProt P29475); test: Inhibitory activity evaluated from soluble cell extract of Neuronal nitric oxide synthase and partially purified by DEAE-sepharose chromatography
T2 sequence (P29475 whole entry): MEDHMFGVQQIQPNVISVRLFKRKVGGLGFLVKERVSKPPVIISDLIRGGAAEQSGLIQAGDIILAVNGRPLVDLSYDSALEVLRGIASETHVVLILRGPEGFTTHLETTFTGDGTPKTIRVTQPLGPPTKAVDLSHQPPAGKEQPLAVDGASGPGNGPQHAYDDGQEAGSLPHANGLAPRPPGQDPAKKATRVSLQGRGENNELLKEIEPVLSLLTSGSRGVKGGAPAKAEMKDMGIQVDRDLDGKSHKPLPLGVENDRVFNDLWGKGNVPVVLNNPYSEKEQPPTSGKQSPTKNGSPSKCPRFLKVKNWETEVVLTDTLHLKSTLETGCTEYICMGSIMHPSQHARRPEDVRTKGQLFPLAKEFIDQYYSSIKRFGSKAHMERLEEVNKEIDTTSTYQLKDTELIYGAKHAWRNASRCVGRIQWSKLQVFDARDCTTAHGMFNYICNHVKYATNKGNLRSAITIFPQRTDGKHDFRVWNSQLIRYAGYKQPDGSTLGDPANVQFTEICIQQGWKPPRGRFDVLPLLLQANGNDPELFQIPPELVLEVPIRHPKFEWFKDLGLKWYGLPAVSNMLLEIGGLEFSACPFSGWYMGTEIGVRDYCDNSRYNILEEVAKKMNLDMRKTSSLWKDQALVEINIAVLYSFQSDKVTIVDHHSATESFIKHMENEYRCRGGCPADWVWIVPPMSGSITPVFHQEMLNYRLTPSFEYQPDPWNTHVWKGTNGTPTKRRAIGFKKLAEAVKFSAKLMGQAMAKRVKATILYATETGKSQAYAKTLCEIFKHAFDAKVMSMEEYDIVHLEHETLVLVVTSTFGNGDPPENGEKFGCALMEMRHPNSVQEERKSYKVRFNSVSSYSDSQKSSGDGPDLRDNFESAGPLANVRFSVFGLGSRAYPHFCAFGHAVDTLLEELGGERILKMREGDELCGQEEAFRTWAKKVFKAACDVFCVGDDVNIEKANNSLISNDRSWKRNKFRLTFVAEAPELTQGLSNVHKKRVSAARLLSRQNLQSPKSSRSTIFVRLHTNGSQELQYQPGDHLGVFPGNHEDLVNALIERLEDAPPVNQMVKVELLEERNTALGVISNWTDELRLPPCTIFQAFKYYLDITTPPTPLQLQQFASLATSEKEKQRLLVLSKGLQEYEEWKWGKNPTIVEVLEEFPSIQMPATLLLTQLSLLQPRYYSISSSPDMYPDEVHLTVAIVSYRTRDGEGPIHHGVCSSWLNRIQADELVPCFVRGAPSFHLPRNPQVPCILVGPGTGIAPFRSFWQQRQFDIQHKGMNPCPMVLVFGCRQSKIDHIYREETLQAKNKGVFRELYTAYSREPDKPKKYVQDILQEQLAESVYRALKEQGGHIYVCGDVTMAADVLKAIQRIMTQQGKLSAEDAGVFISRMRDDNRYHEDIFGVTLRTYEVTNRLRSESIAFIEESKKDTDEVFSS

[2] = target: T3, Nitric oxide synthase, inducible (Mus musculus, UniProt P29477); test: The ability of compound to inhibit mouse Inducible nitric oxide synthase in LPS stimulated mouse RAW cells was determined; assay type: cell-based
T3 sequence (P29477 whole entry): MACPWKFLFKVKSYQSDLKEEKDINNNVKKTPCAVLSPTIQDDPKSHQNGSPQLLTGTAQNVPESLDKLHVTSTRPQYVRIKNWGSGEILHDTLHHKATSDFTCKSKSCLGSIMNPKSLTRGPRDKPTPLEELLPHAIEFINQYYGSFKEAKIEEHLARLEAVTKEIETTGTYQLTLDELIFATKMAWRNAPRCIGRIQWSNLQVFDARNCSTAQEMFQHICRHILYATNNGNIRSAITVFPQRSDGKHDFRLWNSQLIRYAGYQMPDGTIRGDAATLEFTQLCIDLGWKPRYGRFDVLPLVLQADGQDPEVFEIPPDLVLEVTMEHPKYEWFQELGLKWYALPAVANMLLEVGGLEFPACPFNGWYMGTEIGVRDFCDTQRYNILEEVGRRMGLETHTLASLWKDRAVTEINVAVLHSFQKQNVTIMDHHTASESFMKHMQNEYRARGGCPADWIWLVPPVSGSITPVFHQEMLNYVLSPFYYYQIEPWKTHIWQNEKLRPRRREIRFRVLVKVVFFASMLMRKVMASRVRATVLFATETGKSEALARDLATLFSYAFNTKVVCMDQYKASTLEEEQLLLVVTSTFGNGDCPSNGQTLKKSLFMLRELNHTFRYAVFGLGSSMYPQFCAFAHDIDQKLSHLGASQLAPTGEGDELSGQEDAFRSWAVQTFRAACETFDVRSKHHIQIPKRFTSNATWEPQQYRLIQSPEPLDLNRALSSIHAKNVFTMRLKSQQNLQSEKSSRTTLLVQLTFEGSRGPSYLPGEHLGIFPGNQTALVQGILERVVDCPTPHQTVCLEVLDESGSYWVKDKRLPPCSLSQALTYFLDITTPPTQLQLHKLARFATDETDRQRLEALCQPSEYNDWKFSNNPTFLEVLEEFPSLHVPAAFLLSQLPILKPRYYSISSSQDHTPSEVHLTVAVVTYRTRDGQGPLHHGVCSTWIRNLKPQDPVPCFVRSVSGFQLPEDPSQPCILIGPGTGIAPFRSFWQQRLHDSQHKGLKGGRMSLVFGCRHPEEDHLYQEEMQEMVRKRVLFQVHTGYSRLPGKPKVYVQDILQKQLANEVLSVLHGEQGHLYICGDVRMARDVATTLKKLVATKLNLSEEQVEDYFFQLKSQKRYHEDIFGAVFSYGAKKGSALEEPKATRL
Outline: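 RAW 264.7 cells plated at 2×10^5/well and induced 17 h with 10 μg/mL LPS (E. coli O111:B4). Washed, preincubated 1 h on ice in Krebs Ringer/HEPES pH 7.5 with glucose, 30 μM L-arginine and five inhibitor concentrations, then 2 h at 37 °C. Nitrite measured fluorometrically.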

[3] = target: Nitric oxide synthase, inducible (Homo sapiens, UniProt P35228); test: Inhibitory activity evaluated for soluble cell extract of human Inducible nitric oxide synthase and partially purified by DEAE-sepharose chromatography; outline: as §1
Nitric oxide synthase, inducible (Homo sapiens, UniProt P35228), sequence (P35228 whole entry): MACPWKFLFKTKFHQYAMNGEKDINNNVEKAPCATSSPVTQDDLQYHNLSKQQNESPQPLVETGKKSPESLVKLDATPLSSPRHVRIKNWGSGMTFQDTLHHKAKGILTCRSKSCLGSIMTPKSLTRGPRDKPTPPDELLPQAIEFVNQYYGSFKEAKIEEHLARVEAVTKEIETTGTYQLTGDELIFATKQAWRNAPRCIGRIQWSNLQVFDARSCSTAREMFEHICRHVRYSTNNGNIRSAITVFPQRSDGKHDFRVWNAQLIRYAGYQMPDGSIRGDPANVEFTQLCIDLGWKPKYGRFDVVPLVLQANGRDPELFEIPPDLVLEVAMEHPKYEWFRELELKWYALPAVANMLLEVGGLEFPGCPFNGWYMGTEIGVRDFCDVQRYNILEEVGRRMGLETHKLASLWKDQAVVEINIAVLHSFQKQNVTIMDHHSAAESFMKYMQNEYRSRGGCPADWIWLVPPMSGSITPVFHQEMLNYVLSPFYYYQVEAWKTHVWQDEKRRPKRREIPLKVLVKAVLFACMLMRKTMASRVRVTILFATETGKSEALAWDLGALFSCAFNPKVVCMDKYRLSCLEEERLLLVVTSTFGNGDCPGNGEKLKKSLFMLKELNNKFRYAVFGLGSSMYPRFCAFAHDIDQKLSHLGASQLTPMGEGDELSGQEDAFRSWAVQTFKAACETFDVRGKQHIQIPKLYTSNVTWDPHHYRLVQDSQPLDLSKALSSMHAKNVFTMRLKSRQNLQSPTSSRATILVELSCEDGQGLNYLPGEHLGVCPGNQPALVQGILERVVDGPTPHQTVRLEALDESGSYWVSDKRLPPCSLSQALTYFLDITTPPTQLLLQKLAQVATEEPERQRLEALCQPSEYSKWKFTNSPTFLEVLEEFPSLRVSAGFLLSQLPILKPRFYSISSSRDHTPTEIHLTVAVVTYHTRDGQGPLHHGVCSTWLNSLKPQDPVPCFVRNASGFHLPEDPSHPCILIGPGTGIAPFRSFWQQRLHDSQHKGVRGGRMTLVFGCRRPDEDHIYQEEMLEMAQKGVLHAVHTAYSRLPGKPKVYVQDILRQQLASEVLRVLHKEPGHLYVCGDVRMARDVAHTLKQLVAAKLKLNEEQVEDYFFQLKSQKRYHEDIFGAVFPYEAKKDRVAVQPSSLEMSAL

[4] = target: Nitric oxide synthase, inducible (Rattus norvegicus) (UniProt Q06518); test: The ability of compounds to inhibit Inducible nitric oxide synthase in LPS-treated male Lewis rats at 10 mg/kg dose; assay type: organism-based; design: dose 10 mg/kg
Nitric oxide synthase, inducible (Rattus norvegicus), sequence (Q06518 whole entry): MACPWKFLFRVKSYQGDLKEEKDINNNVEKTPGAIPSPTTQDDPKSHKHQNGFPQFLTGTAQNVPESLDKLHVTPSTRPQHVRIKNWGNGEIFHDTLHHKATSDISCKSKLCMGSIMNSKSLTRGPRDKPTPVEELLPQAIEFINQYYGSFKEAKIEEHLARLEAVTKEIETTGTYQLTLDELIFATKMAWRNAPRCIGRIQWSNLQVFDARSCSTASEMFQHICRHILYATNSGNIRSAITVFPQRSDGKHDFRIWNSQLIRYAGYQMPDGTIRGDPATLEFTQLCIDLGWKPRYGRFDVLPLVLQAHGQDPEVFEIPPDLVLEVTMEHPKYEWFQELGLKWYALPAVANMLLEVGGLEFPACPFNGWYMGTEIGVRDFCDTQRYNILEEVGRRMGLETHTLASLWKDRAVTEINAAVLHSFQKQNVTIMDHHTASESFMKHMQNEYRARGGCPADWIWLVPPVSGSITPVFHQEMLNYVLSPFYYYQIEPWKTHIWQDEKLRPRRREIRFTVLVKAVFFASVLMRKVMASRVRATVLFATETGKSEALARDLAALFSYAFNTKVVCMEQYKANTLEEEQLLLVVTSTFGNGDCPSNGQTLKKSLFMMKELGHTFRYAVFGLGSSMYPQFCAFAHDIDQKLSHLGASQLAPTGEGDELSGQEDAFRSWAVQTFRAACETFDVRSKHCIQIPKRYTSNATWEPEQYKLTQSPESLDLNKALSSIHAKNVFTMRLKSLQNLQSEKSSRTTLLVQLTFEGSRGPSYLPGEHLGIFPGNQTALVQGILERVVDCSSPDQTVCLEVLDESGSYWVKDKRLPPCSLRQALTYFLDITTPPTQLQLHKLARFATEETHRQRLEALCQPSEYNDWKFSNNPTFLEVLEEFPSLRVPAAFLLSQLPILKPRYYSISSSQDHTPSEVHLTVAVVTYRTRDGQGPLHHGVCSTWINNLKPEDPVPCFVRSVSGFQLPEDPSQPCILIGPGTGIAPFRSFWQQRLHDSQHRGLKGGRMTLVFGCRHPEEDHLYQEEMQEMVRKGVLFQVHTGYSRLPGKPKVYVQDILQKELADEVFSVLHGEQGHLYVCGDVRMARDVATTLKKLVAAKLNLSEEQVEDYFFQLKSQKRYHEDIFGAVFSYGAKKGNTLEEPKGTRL
Outline: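 Rats dosed 10 mg/kg orally by gavage 1 h before LPS (10 mg/kg ip). Blood taken 5 h after LPS; plasma filtered through a 10 000 MW cutoff filter, and nitrite/nitrate measured fluorometrically. Percent inhibition calculated relative to rats given LPS alone.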

Nitric oxide synthase 1 [5] = target: T2, Nitric oxide synthase 1; test: Inhibitory activity evaluated from soluble cell extract of human Neuronal nitric oxide synthase and partially purified by DEAE-sepharose chromatography; outline: as §1
Nitric oxide synthase 1 [6] = target: T2, Nitric oxide synthase 1; test: Inhibitory activity evaluated from soluble cell extract of human nNeuronal nitric oxide synthase and partially purified by DEAE-sepharose chromatography; outline: as §1

SMILES | IC50 (Nitric oxide synthase 3) | IC50 (Nitric oxide synthase 1 [1]) | IC50 [2] | IC50 [3] | inhibition [4] | IC50 (Nitric oxide synthase 1 [5]) | IC50 (Nitric oxide synthase 1 [6])
CCC1CCCCN=C1N (configuration not stated) | 38 µM | 2.4 µM | – | – | – | – | –
NC1=NCCCCC1 | 15 µM | – | 54 µM | 2.1 µM | – | – | –
C=CCC1CCCCC(N)=N1 (configuration not stated) | 21 µM | – | – | – | 80% | – | –
CC1CCN=C(N)CC1 (configuration not stated) | 39 µM | 11 µM | 24 µM | 5.8 µM | – | – | –
C=CCC1CCCCN=C1N (configuration not stated) | 380 µM | 16 µM | 19 µM | 5.8 µM | – | – | –
NC1=NC(c2ccccc2)CCCC1 (configuration not stated) | 215 µM | – | 31 µM | 14 µM | – | 6.6 µM | –
CCC(CC)CC1CCCCC(N)=N1 (configuration not stated) | 660 µM | – | 3.3 µM | 2.1 µM | – | 5.4 µM | –
C[C@@H]1CCCC(N)=NC1 | 39 µM | – | – | – | – | – | 3.8 µM
CCCCC1CCCCC(N)=N1 (configuration not stated) | 103 µM | – | 1.6 µM | 0.5 µM | 60% | – | 0.85 µM
CCCC1CCCCC(N)=N1 (configuration not stated) | 9.5 µM | – | – | – | 85% | – | –

Source: ChEMBL document CHEMBL1131333, “2-Iminohomopiperidinium salts as selective inhibitors of inducible nitric oxide synthase (iNOS)” (J Med Chem, 1998)
